According to ChEMBL document CHEMBL1152122, “New lithocholic and chenodeoxycholic piperazinylcarboxamides with antiproliferative and pro-apoptotic effects on human cancer cell lines” (2008):
Activity calls are given as the source filed them. The rule behind the calls is not given here.

Columns and labels:
[1] = system: HCT-116; test: Cytotoxicity against human HCT116 cells after 24 hrs by neutral red uptake assay; format: functional; details: HCT-116, 24 h, read-out: LD50 (the source's name)
Summary of the method: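 Compounds added after 24 h for a 24 h dose-response, with DMSO vehicle controls. Neutral red 50 µg/mL final for 3 h, then fixation, acid-ethanol extraction and OD at 570 nm. LD50 taken from curves; mean ± standard error of ≥3 experiments.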

[2] = system: KMS-11; test: Cytotoxicity against human KMS11 cells at 50 uM after 24 hrs by neutral red uptake assay; format: functional, cell-based
Summary of the method: (§1)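 After 24 h, a single 50 µM dose was given for 24 or 48 h, with DMSO controls. Neutral red uptake for 3 h at 50 µg/mL final, with read-out at OD 570 nm. Viability expressed as % of untreated cells, four wells per line.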

[3] = system: KMS-11; test: Cytotoxicity against human KMS11 cells assessed as morphological changes at 12 uM after 24 hrs by neutral red uptake assay; format: functional, cell-based
Summary of the method: (§2)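 Cells in RPMI 1640 with 10% FCS (GBM primary culture, HCT-116) or 5% FCS (KMS-11), 2 mM glutamine, antibiotics, used at 70–80% confluency. Morphology examined alongside neutral red uptake viability.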

[4] = system: GBM; test: Cytotoxicity against human GBM cells at 50 uM after 24 hrs by neutral red uptake assay; format: functional, cell-based; summary of the method: as §1
[5] = system: KMS-11; test: Induction of apoptosis in human KMS11 cells assessed as fragmentation of nuclei at 20 uM after 24 hrs […]; format: functional
[6] = system: KMS-11; test: Induction of apoptosis in human KMS11 cells assessed as DNA fragmentation at 5 uM after 24 hrs by Hoechst staining; format: functional, cell-based
Summary of the method: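 KMS-11 cells on glass coverslips fixed in 2% formaldehyde 10 min and stained with Hoechst 33342 (1 µg/mL in PBS, 5 min). Nuclei viewed by epifluorescence microscopy under 350 nm excitation.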

[7] = system: KMS-11; test: Induction of apoptosis in human KMS11 cells assessed as hyperphosphorylation of IkappaB after 24 hrs by Western blotting; format: functional, cell-based
Summary of the method: (§3)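 KMS-11 cells treated 24 h. 5×10^6 cells lysed 40 min on ice (10 mM Tris pH 7.6, 150 mM NaCl, 5 mM EDTA, 1% Triton X-100, PMSF, aprotinin), cleared at 10,000 g. Equal BCA-quantified protein run on reducing SDS-PAGE and transferred to PVDF. Primary antibodies (PARP-1, Mcl-1, IκBα, phospho-IκBα) overnight at 4 °C, then HRP secondary 30 min, chemiluminescent detection.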

[8] = system: KMS-11; test: Induction of apoptosis in human KMS11 cells assessed as Cleavage of Mcl-1 after 24 hrs by Western blotting; format: functional, cell-based; summary of the method: as §3
[9] = system: KMS-11; test: Induction of apoptosis in human KMS11 cells assessed as Cleavage of PARP-1 after 24 hrs by Western blotting; format: functional, cell-based; summary of the method: as §3
[10] = system: KMS-11; test: Induction of apoptosis in human KMS11 cells at 40 uM after 24 hrs by PC5-labeled Apo2.7 antibody based flow cytometry; format: functional
Summary of the method: (§4)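 KMS-11 cells treated 24 h at the stated concentrations, then stained with the phycoerythrin-labeled APO2.7 antibody kit, which detects mitochondrial 7A6 antigen. Analysed by flow cytometry and reported as % APO2.7-positive cells.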

[11] = system: KMS-11; test: Induction of apoptosis in human KMS11 cells after 24 hrs by PC5-labeled Apo2.7 antibody based flow cytometry; format: functional, cell-based; summary of the method: as §4
[12] = system: KMS-11; test: Cytotoxicity against human KMS11 cells assessed as [3H]thymidine incorporation at 20 uM after 24 hrs; format: functional, cell-based
Summary of the method: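 KMS-11 (multiple myeloma plasma-cell line) in RPMI 1640 with 5% FCS, seeded at 500,000 cells/well in triplicate at 37 °C, 5% CO2. After 24 h, drug or vehicle added in fresh medium. After 24 h, pulsed with 1 μCi/well [3H]thymidine. Cells trypsin/EDTA-detached, harvested onto glass filters, counted by scintillation. Output as % of untreated cells; three independent experiments.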

[13] = system: KMS-11; test: Induction of apoptosis in human KMS11 cells at 10 uM after 24 hrs by PC5-labeled Apo2.7 antibody based flow cytometry; format: functional; summary of the method: as §4
[14] = system: GBM; test: Cytotoxicity against human GBM cells assessed as morphological changes at 12 uM after 24 hrs by neutral red uptake assay; format: functional, cell-based; summary of the method: as §2
[15] = system: HCT-116; test: Cytotoxicity against human HCT116 cells assessed as morphological changes at 12 uM after 24 hrs by neutral red uptake assay; format: functional, cell-based; summary of the method: as §2
[16] = system: KMS-11; test: Induction of apoptosis in human KMS11 cells assessed as fragmentation of nuclei at 10 uM after 24 hrs […]; format: functional
[17] = system: HCT-116; test: Cytotoxicity against human HCT116 cells at 50 uM after 24 hrs by neutral red uptake assay; format: functional, cell-based; summary of the method: as §1
[18] = system: HCT-116; test: Cytotoxicity against human HCT116 cells at 50 uM after 48 hrs by neutral red uptake assay; format: functional, cell-based; summary of the method: as §1
[19] = system: GBM; test: Cytotoxicity against human GBM cells at 50 uM after 48 hrs by neutral red uptake assay; format: functional, cell-based; summary of the method: as §1
[20] = system: KMS-11; test: Cytotoxicity against human KMS11 cells at 50 uM after 48 hrs by neutral red uptake assay; format: functional, cell-based; summary of the method: as §1

| Compound | CC50 [1] | Activity [2] | Activity [4] | Activity [17] | Activity [18] | Activity [19] | Activity [20] | also measured |
| --- | --- | --- | --- | --- | --- | --- | --- | --- |
| C[C@H](CCC(=O)N1CCN(c2ncccn2)CC1)[C@H]1CC[C@H]2[C@@H]3[C@H](O)C[C@@H]4C[C@H](O)CC[C@]4(C)[C@H]3CC[C@]12C | 30 µM |  |  |  |  |  |  |  |
| C[C@H](CCC(=O)N1CCN(c2ncccn2)CC1)[C@H]1CC[C@H]2[C@@H]3CC[C@@H]4C[C@H](O)CC[C@]4(C)[C@H]3CC[C@]12C | 50 µM |  |  |  |  |  |  |  |
| C[C@H](CCC(=O)N1CCN(C/C=C/c2ccccc2)CC1)[C@H]1CC[C@H]2[C@@H]3[C@H](O)C[C@@H]4C[C@H](O)CC[C@]4(C)[C@H]3CC[C@]12C | 18.5 µM | Active | Active | Active |  |  |  | Activity [3]: Active; Activity [5]: 61%; Activity [6]: Active; Activity [7]: Active; Activity [8]: Active; Activity [9]: Active; Activity [10]: 86%; Activity [11]: Dose-dependent effect; Activity [12]: Active; Activity [13]: 37%; Activity [14]: Active; Activity [15]: Active; Activity [16]: 5% |
| C[C@H](CCC(=O)O)[C@H]1CC[C@H]2[C@@H]3CC[C@@H]4C[C@H](O)CC[C@]4(C)[C@H]3CC[C@]12C [LITHOCHOLIC ACID] | > 50 µM | inactive | inactive | inactive | inactive | inactive | inactive |  |
| C[C@H](CCC(=O)O)[C@H]1CC[C@H]2[C@@H]3[C@H](O)C[C@@H]4C[C@H](O)CC[C@]4(C)[C@H]3CC[C@]12C [CHENODIOL] | > 50 µM | inactive | inactive | inactive | inactive | inactive | inactive |  |
| C[C@H](CCC(=O)N1CCN(c2ccccn2)CC1)[C@H]1CC[C@H]2[C@@H]3[C@H](O)C[C@@H]4C[C@H](O)CC[C@]4(C)[C@H]3CC[C@]12C | > 50 µM | inactive | inactive | inactive | inactive | inactive | inactive |  |
| c1ccc(N2CCNCC2)nc1 |  | inactive | inactive | inactive | inactive | inactive | inactive |  |
| c1cnc(N2CCNCC2)nc1 |  | inactive | inactive | inactive | inactive | inactive | inactive |  |
| C(=C\c1ccccc1)/CN1CCNCC1 |  | inactive | inactive | inactive | inactive | inactive | inactive |  |
| C[C@H](CCC(=O)N1CCN(c2ccccn2)CC1)[C@H]1CC[C@H]2[C@@H]3CC[C@@H]4C[C@H](O)CC[C@]4(C)[C@H]3CC[C@]12C | 50 µM |  |  |  |  |  |  |  |
| C[C@H](CCC(=O)N1CCN(C/C=C/c2ccccc2)CC1)[C@H]1CC[C@H]2[C@@H]3CC[C@@H]4C[C@H](O)CC[C@]4(C)[C@H]3CC[C@]12C | > 50 µM | inactive | inactive | inactive | inactive | inactive | inactive |  |
